Active and inactive are the calls of the source.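 The calls were made as follows, unless noted: active = inhibition above 20% together with a positive visual image hit; inconclusive = visual image hit but inhibition not above 20%; inactive = no visual image hit.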
Experiments:
[1] = inhibitors of TNFa-induced NFkB p65 translocation, primary screen, imaging, HUVEC, MLSMR starter and 10KST1 sets (AID 438); settings: HUVEC TNFa-induced p65 nuclear translocation; cell count: measured here: nuclei count (cytotoxicity indicator), at 2.08 µM; inhibition: at 2 µM, stronger effect = higher value, 0% TNFa-plus-vehicle, 100% no-TNFa wells;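 also: compound added about 3h40 before a 20 min TNFalpha stimulation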;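 as to inhibition: signal is the nuclear over cytoplasmic p65 intensity ratio per well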
[2] = inhibitors of E-selectin induction by TNFa, primary screen, imaging, HUVEC, immunofluorescence, MLSMR starter and 10KST1 sets (AID 487;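 active = visually confirmed hit in the image check and inhibition above 20%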;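 as to inhibition: signal is fraction of cell area covered by stained E-selectin grains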;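 as to nuclei count: 100% = median nuclei count of all wells on the same plate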); settings: HUVEC TNFalpha-induced E-selectin immunofluorescence imaging, at 2 µM; inhibition: stronger effect = higher value; nuclei count: measured here: cell number, toxicity
[3] = DUSP6 inhibitors restoring Erk phosphorylation by chemical complementation, primary imaging in DUSP6-transfected HeLa (AID 609;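 active = compounds giving at least 50% inhibition in the cell-based MKP-3 phosphatase rescue imaging test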;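 as to inhibition: phospho-Erk level distribution per well compared with pooled transfected vehicle control wells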); settings: HeLa MKP-3 transfected, phospho-Erk imaging KS statistic, at 10 µM, cells stimulated with TPA for 15 min
[4] = target: Dual specificity protein phosphatase 6 (Homo sapiens) (UniProt Q16828); assay: as above; settings: HeLa MKP-3 transfected, phospho-Erk imaging KS statistic; at 10 µM; stronger effect = higher value; cells stimulated with TPA for 15 min
Chain of Dual specificity protein phosphatase 6 (Homo sapiens) (Q16828 whole entry, looked up): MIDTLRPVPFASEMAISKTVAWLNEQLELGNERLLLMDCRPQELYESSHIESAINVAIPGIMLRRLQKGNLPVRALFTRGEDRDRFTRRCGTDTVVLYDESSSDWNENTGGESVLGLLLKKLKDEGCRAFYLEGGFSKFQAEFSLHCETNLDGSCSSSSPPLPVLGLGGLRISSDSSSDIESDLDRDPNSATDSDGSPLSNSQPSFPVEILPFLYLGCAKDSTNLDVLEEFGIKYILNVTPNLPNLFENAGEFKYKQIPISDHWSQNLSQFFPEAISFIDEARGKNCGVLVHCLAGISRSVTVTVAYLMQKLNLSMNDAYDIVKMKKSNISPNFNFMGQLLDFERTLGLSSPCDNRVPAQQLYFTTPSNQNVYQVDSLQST

[5] = target: Voltage-gated potassium channel subunit beta-2 (Rattus norvegicus) (UniProt P62483); assay: KvBeta enzyme negative modulators, primary screen, biochemical, NADPH fluorescence (AID 622;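 active = fluorescence slope higher than the sample average by over 3 SD, cut at about -0.22 in these data, passing the limit was not always enough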;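 also: slope of raw intensity against log time taken from 70 to 1610 s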); settings: recombinant KvBeta, 4-cyanobenzaldehyde reduction, at 10 µM, stronger effect = higher value
Chain of Voltage-gated potassium channel subunit beta-2 (Rattus norvegicus) (P62483 whole entry, looked up): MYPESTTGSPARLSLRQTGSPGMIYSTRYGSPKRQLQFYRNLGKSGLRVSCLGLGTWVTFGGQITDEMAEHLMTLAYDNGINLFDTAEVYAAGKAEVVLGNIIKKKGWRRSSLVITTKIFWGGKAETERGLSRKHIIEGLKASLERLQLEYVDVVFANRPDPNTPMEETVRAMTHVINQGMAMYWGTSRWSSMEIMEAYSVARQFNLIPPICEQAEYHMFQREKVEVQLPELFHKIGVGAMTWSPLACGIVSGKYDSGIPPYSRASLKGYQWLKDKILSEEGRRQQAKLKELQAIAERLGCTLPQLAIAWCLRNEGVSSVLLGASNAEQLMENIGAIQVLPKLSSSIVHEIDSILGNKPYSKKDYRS

[6] = target: Voltage-gated potassium channel subunit beta-2 (Rattus norvegicus) (UniProt P62483); assay: KvBeta positive modulators, primary screen, biochemical, NADPH fluorescence (AID 623;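 active = NADPH fluorescence slope more negative than the mean of all samples by about 3 SD, 99.7% confidence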;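 also: fluorescence intensity change per second fitted from 20 to 320 s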); settings: Recombinant KvBeta, NADPH fluorescence decrease slope, 10 min; at 10 µM; stronger effect = lower value
[7] = target: Alpha-2C adrenergic receptor (Homo sapiens) (UniProt P18825); assay: modulators of alpha2C/GIRK thallium flux, primary screen, cell-based, HEK293 alpha2C/GIRK1/2 (AID 624;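 active = fluorescence slope after compound addition differing from the mean of all screened samples at 99.7% confidence, in either direction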;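 also: slope of fluorescence ratio to pre-addition baseline per second over 15 to 24 s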); settings: thallium flux BTC fluorescence, at 10 µM, actives lie on both sides
Chain of Alpha-2C adrenergic receptor (Homo sapiens) (P18825 whole entry, looked up): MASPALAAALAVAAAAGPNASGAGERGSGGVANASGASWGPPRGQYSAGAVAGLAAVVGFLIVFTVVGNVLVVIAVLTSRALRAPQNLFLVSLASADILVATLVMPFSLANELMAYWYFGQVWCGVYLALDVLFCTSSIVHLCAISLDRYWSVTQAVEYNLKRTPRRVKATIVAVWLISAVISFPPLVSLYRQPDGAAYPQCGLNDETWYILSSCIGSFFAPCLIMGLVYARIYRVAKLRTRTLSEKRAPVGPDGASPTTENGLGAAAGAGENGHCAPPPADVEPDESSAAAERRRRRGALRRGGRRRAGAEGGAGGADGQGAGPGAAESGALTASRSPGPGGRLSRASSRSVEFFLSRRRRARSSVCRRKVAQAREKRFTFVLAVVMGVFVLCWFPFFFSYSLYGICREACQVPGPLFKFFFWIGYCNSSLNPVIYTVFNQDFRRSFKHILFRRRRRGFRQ

[8] = inhibitors of larval lipid processing in zebrafish, primary screen, whole organism, PED6 fluorescence, gall bladder and intestine (AID 686;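 active = a full or partial loss of lipid-probe fluorescence in the fish gall bladder, intestine or both, judged by eye; inactive = no fluorescence loss, or compound toxic to the fish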;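 also: larvae 5 to 7 days old with five fish per well; signal comes from phospholipase A2 cleavage of quenched PED6 carried via bile; overnight exposure to compound and PED6 before scoring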); settings: Zebrafish larvae PED6 lipid processing, fluorescence scoring; screened at 20 µM (by protocol)
Procedure, shortened: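 Doses: 20 µM single dose. Test system: live zebrafish larvae aged 5-7 days, whole organism. Quantity: five larvae per well. Measured by: By-eye fluorescence microscopy. Reagent: ingested quenched lipid PED6 at 100 nM. Read-out: visual per-well fluorescence inhibition score. Times: overnight exposure of larvae to compound plus PED6.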

[9] = inhibitors of Chlamydomonas gravitaxis, primary screen, whole organism, Chlamydomonas reinhardtii, WT vs cilia-less mutant, absorbance, 96-well (AID 463189;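 active = inhibition at or above 50% relative to wild type and mutant plate controls; inactive = inhibition below 50%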;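 also: 0% = wild type cc124 cells in DMSO and 100% = ciliumless bld1 mutant cells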); settings: OD600 absorbance, 2 days, at 10 µM, stronger effect = higher value
[10] = measured here: cell density z-score
[11] = measured here: nuclear c-Myc green intensity z-score
[12] = measured here: nuclear pErk red intensity z-score, stronger effect = higher value

Row | SMILES | cell count [1] | inhibition [1] | inhibition [2] | nuclei count [2] [%] | z-score [3, 10] | z-score [3, 11] | z-score [3, 12] | inhibition [4] | fluorescence slope [5] | NADPH fluorescence slope [6] | slope [7] | outcome [8] | inhibition [9]
1 | COc1cccc(/C=C2/CN(C)CC3=C2OC(N)=C(C#N)C3c2cccc(OC)c2)c1 (stereo not drawn) | 562 | -0.3% (inactive) | -91.1% (inactive) | 190 | 1.7 | -1.04 | -1.64 | -1.12% (inactive) | -0.289 (inactive) | 4.6e-07 (inactive) | 0.00546 (inactive) | inactive | 3.47% (inactive)
2 | Cc1cc2c(c(=O)n1CC1CCCO1)C(c1ccc3c(c1)OCO3)C(C#N)=C(N)O2 (stereo not drawn) | 430 | -3.9% (inactive) | -118% (inactive) | 138 | -0.219 | 0.61 | 1.43 | -2.91% (inactive) | -0.369 (inactive) | -4.9e-05 (inactive) | 0.00655 (inactive) | inactive | -9.27% (inactive)
3 | COc1cc(C2C3C(=O)N(c4ccc(F)cc4)C(=O)C3ON2c2ccccc2)ccc1O (stereo not drawn) | 470 | -13.5% (inactive) | -60% (inactive) | 137 | -1.73 | -0.628 | 0.0709 | -13.3% (inactive) | -0.498 (inactive) | -3.2e-05 (inactive) | 0.00461 (inactive) | inactive | 16.5% (inactive)
4 | O=S(=O)(O)c1nc2ccccc2n1Cc1ccc(Cl)cc1Cl | 405 | -4.7% (inactive) | -102% (inactive) | 149 | -0.945 | 0.195 | -1.66 | 20.8% (inactive) | -0.337 (inactive) | -1.5e-05 (inactive) | 0.00557 (inactive) | inactive | 27.2% (inactive)
5 | CSc1nc2sc3c(c2c(=O)[nH]1)CCC(C)C3 (stereo not drawn) | 503 | -19.4% (inactive) | -109% (inactive) | 191 | -1.18 | 2.07 | -0.579 | 20.2% (inactive) | -0.364 (inactive) | 1.3e-05 (inactive) | 0.00953 (active) | inactive | 3.37% (inactive)
6 | COc1ccc(N2CCN(C3CC(=O)NC3=O)CC2)cc1 (stereo not drawn) | 540 | -26.9% (inactive) | -161% (inactive) | 176 | 0.114 | -0.641 | -1.94 | 9.82% (inactive) | -0.548 (inactive) | -4.7e-05 (inactive) | 0.00484 (inactive) | inactive | 5.23% (inactive)
7 | CCN(CC)CCNc1nc(-c2ccco2)c2c(c1C#N)CC(C)(C)OC2 | 580 | -4.5% (inactive) | 12.3% (inactive) | 110 | 0.832 | 0.195 | 0.416 | 9.82% (inactive) | -0.379 (inactive) | 1.9e-06 (inactive) | 0.00425 (inactive) | inactive | 47.8% (inactive)
8 | COc1cc(C)nc(N(C)S(=O)(=O)c2ccccc2Cl)n1 | 587 | -9% (inactive) | 26.6% (inactive) | 175 | 1.16 | 0.469 | -0.133 | 9.82% (inactive) | -0.36 (inactive) | 3.2e-06 (inactive) | 0.00436 (inactive) | inactive | -1.55% (inactive)
9 | COC(=O)CN1C2(C#N)CCCCC2CC2CCCCC21C#N (stereo not drawn) | 420 | -8.8% (inactive) | -128% (inactive) | 153 | -0.336 | -0.947 | -0.0966 | 3.66% (inactive) | -0.504 (inactive) | -9.5e-05 (inactive) | 0.00451 (inactive) | inactive | 45.5% (inactive)
10 | Cc1cc(C)n(Cc2ccc(C(=O)NCCC3=CCCCC3)o2)n1 | 333 | -8% (inactive) | -28.7% (inactive) | 119 | 0.702 | 0.069 | -0.61 | 8.76% (inactive) | -0.456 (inactive) | -0.000101 (inactive) | 0.00523 (inactive) | inactive | 16.8% (inactive)
11 | COC(=O)c1ccc(=O)n(Cc2ccco2)c1 | 300 | -2.7% (inactive) | -70.6% (inactive) | 107 | -1.23 | 1.62 | -0.83 | -6.48% (inactive) | -0.404 (inactive) | -1.8e-06 (inactive) | 0.00511 (inactive) | inactive | -14.2% (inactive)
12 | Cc1cc(C)n2c3c(c(C#N)c2n1)CC(C)(C)OC3 | 670 | -7.2% (inactive) | 55.6% (inactive) | 131 | 0.0106 | -1.04 | -0.0691 | 11.3% (inactive) | -0.327 (inactive) | 2.8e-06 (inactive) | 0.00519 (inactive) | inactive | 14.5% (inactive)
13 | CC(C)Cc1[nH]c(=O)c(C#N)c2c1CCCC2 | 623 | 1.3% (inactive) | 2.8% (inactive) | 155 | -1.11 | 0.566 | 0.412 | 5.65% (inactive) | -0.318 (inactive) | -9.4e-06 (inactive) | 0.00948 (inactive) | inactive | 16.6% (inactive)
14 | CCOC(=O)C1=C(CSc2nc3c(cc2C#N)CCC3)OC(N)=C(C#N)C1c1ccccc1 (stereo not drawn) | 514 | -16.1% (inactive) | -90.1% (inactive) | 118 | -0.196 | 0.0665 | -0.283 | -0.674% (inactive) | -0.426 (inactive) | 5.2e-06 (inactive) | 0.00558 (inactive) | inactive | 5.98% (inactive)
15 | O=C(O)CC(SCc1ccc(C(=O)O)o1)C(=O)O (stereo not drawn) | 330 | -17.8% (inactive) | -29.5% (inactive) | 105 | 1.04 | -0.311 | -0.367 | 5.57% (inactive) | -0.528 (inactive) | -7.5e-06 (inactive) | 0.00659 (inactive) | inactive | 48.4% (inactive)
16 | CNC(=O)Nc1cccc(NC(=O)NC)n1 | 351 | -2.8% (inactive) | -90.3% (inactive) | 164 | 0.612 | 0.757 | -1.65 | 11.4% (inactive) | -0.456 (inactive) | -0.000144 (inactive) | 0.00525 (inactive) | inactive | -3.2% (inactive)
17 | Cc1ccc(N(CC(=O)O)C2SC(=O)NC2=O)cc1 (stereo not drawn) | 529 | -12.4% (inactive) | -72.5% (inactive) | 142 | 0.0556 | 0.578 | -1.85 | 18.2% (inactive) | -0.507 (inactive) | -2.2e-05 (inactive) | 0.00492 (inactive) | inactive | 31.2% (inactive)
18 | COC(=O)c1sc(NC(C)=O)c(C(=O)OC)c1C | 633 | -13.3% (inactive) | 4.8% (inactive) | 154 | 1.36 | -0.117 | -1.37 | 6.04% (inactive) | -0.516 (inactive) | -9.3e-05 (inactive) | 0.00594 (inactive) | inactive | -1.51% (inactive)
19 | COc1ccccc1-c1nn2c(-c3ccc(C(C)(C)C)cc3)nnc2s1 | 509 | -5.2% (inactive) | -76.5% (inactive) | 110 | -0.995 | -1.37 | -0.665 | -7.86% (inactive) | -0.42 (inactive) | -3.3e-05 (inactive) | 0.0128 (inactive) | inactive | 19.8% (inactive)
20 | CC1(C)CC(=O)C2=C(C1)N(Cc1ccco1)C(=O)C2(O)C(F)(F)F (stereo not drawn) | 502 | -2.4% (inactive) | -124% (inactive) | 132 | -0.0541 | -0.87 | -0.763 | -12.3% (inactive) | -0.467 (inactive) | -6.1e-05 (inactive) | 0.00641 (inactive) | inactive | 20.3% (inactive)
21 | CCOc1ccc(C2=Nn3c(nnc3-c3cccnc3)SC2)cc1 | 732 | 1.2% (inactive) | -49.1% (inactive) | 186 | -0.574 | 2.33 | 0.047 | -9.66% (inactive) | -0.414 (inactive) | -0.000128 (inactive) | 0.00953 (inactive) | inactive | 8.58% (inactive)

Reference: PubChem BioAssay
